Results taken from ChEMBL document CHEMBL1811902, “Thermodynamic and biological evaluation of a thrombin binding aptamer modified with several unlocked nucleic acid (UNA) monomers and a 2'-C-piperazino-UNA monomer” (Bioorg Med Chem, 2011).
pKd: −log10 of the molar value.

Experiments:
Plasma [1] = experiment: Anticoagulant activity in human plasma assessed as time required for clot formation in presence of compound minus time required for clot formation in absence of compound at 0.33 mM at 37 degC; assay type: functional
How it was run: (§1)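 Pooled citrate plasma from four healthy donors. Thrombin reagent pre-incubated with aptamer at 0.33 mM for 5 min, then mixed with an equal volume of plasma. Clotting time (thrombin time, seconds) read at 37 °C on an automated coagulation analyser. Antithrombin effect taken as the extra clotting time over a water-added reference.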

[2] = Thermodynamic stability in pH 7.0 buffer containing 100 mM Kcl, 10 mM sodium cacodylate; assay type: physicochemical
How it was run: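 UV melting at 295 nm over 5–95 °C at 0.2 °C/min. Samples annealed 5 min at 80 °C, then slowly cooled. Nine strand concentrations spanning 10^-5–10^-6 M, set from absorbance above 80 °C. Heating and cooling profiles recorded. Thermodynamic parameters from non-linear fitting of melting curves with a unimolecular transition model.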

Plasma [3] = experiment: Anticoagulant activity in human plasma assessed as time required for clot formation at 0.33 mM at 37 degC; assay type: functional; how it was run: as §1
Prothrombin = Prothrombin (Homo sapiens, UniProt P00734); experiment: Binding affinity to thrombin at 37 degC by isothermal titration calorimetry
How it was run: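 ITC at 37 °C. One 0.2 µL pre-injection, discarded, then 19 × 2 µL injections. Heat of dilution from aptamer-into-buffer injections subtracted.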

For Cc1cn([C@H]2C[C@H](OP(N)(=O)OC[C@@H]3C[C@@H](OP(N)(=O)OC[C@H]4O[C@@H](n5cnc6c(=O)[nH]c(N)nc65)C[C@@H]4OP(N)(=O)OC[C@H]4O[C@@H](n5cc(C)c(=O)[nH]c5=O)C[C@@H]4OP(N)(=O)OC[C@H]4O[C@@H](n5cnc6c(=O)[nH]c(N)nc65)C[C@@H]4OP(N)(=O)OC[C@H]4O[C@@H](n5cc(C)c(=O)[nH]c5=O)C[C@@H]4OP(N)(=O)OC[C@H]4O[C@@H](n5cnc6c(=O)[nH]c(N)nc65)C[C@@H]4OP(N)(=O)OC[C@H]4O[C@@H](n5cnc6c(=O)[nH]c(N)nc65)C[C@@H]4OP(N)(=O)OC[C@H]4O[C@@H](n5cc(C)c(=O)[nH]c5=O)C[C@@H]4OP(N)(=O)OC[C@H]4O[C@@H](n5cc(C)c(=O)[nH]c5=O)C[C@@H]4OP(N)(=O)OC[C@H]4O[C@@H](n5cnc6c(=O)[nH]c(N)nc65)C[C@@H]4OP(N)(=O)OC[C@H]4O[C@@H](n5cnc6c(=O)[nH]c(N)nc65)C[C@@H]4O)[C@H](n4cnc5c(=O)[nH]c(N)nc54)O3)[C@@H](COP(N)(=O)O[C@H]3C[C@H](n4cc(C)c(=O)[nH]c4=O)O[C@@H]3COP(N)(=O)O[C@H]3C[C@H](n4cnc5c(=O)[nH]c(N)nc54)O[C@@H]3COP(N)(=O)O[C@H]3C[C@H](n4cnc5c(=O)[nH]c(N)nc54)O[C@@H]3COC(=O)CCCC[C@@H]3SC[C@@H]4NC(=O)N[C@@H]43)O2)c(=O)[nH]c1=O (stereo not given in full) [THROMBIN BINDING APTAMER], which Time (Plasma [1]) is on record?
The Time was 13.6 s.

And the Tm [2]?
The Tm was 42.2 °C.

What about the Time (Plasma [3]) of the same compound?
Its Time is 32.6 s.

And the pKd (Prothrombin)?
Its pKd is 7.32.

For Cc1cn([C@H]2C[C@H](OP(N)(=O)OC[C@H]3O[C@@H](n4cnc5c(=O)[nH]c(N)nc54)C[C@@H]3OP(N)(=O)OC[C@H]3O[C@@H](n4cnc5c(=O)[nH]c(N)nc54)C[C@@H]3O)[C@@H](COP(N)(=O)OC[C@@H](COP(N)(=O)O[C@H]3C[C@H](n4cnc5c(=O)[nH]c(N)nc54)O[C@@H]3COP(N)(=O)O[C@H]3C[C@H](n4cnc5c(=O)[nH]c(N)nc54)O[C@@H]3COP(N)(=O)O[C@H]3C[C@H](n4cc(C)c(=O)[nH]c4=O)O[C@@H]3COP(N)(=O)O[C@H]3C[C@H](n4cnc5c(=O)[nH]c(N)nc54)O[C@@H]3COP(N)(=O)O[C@H]3C[C@H](n4c(C)cc(=O)[nH]c4=O)O[C@@H]3COP(N)(=O)O[C@H]3C[C@H](n4cnc5c(=O)[nH]c(N)nc54)O[C@@H]3COP(N)(=O)O[C@@H]3C[C@@H](COP(N)(=O)O[C@H]4C[C@H](n5cc(C)c(=O)[nH]c5=O)O[C@@H]4COP(N)(=O)O[C@H]4C[C@H](n5cc(C)c(=O)[nH]c5=O)O[C@@H]4COP(N)(=O)O[C@H]4C[C@H](n5cnc6c(=O)[nH]c(N)nc65)O[C@@H]4COP(N)(=O)O[C@H]4C[C@H](n5cnc6c(=O)[nH]c(N)nc65)O[C@@H]4COC(=O)CCCC[C@@H]4SC[C@@H]5NC(=O)N[C@@H]54)O[C@H]3n3cnc4c(=O)[nH]c(N)nc43)O[C@H](CN3CCNCC3)n3ccc(=O)[nH]c3=O)O2)c(=O)[nH]c1=O (stereo not given in full), which Time (Plasma [1]) is on record?
The Time was 3.5 s.

And the Tm [2]?
The Tm was 44.8 °C.

And the Time (Plasma [3])?
Its Time is 22.5 s.

What about the pKd (Prothrombin) of the same compound?
Its pKd is 6.00.

For Cc1cn([C@H]2C[C@H](OP(N)(=O)OC[C@@H]3C[C@@H](OP(N)(=O)OC[C@H]4O[C@@H](n5cnc6c(=O)[nH]c(N)nc65)C[C@@H]4OP(N)(=O)OC[C@H](COP(N)(=O)OC[C@H]4O[C@@H](n5cnc6c(=O)[nH]c(N)nc65)C[C@@H]4OP(N)(=O)OC[C@H]4O[C@@H](n5cc(C)c(=O)[nH]c5=O)C[C@@H]4OP(N)(=O)OC[C@H]4O[C@@H](n5cnc6c(=O)[nH]c(N)nc65)C[C@@H]4OP(N)(=O)OC[C@H]4O[C@@H](n5cnc6c(=O)[nH]c(N)nc65)C[C@@H]4OP(N)(=O)OC[C@H]4O[C@@H](n5cc(C)c(=O)[nH]c5=O)C[C@@H]4OP(N)(=O)OC[C@H]4O[C@@H](n5cc(C)c(=O)[nH]c5=O)C[C@@H]4OP(N)(=O)OC[C@H]4O[C@@H](n5cnc6c(=O)[nH]c(N)nc65)C[C@@H]4OP(N)(=O)OC[C@H]4O[C@@H](n5cnc6c(=O)[nH]c(N)nc65)C[C@@H]4O)O[C@H](CO)n4ccc(=O)[nH]c4=O)[C@H](n4cnc5c(=O)[nH]c(N)nc54)O3)[C@@H](COP(N)(=O)OC[C@@H](COP(N)(=O)O[C@H]3C[C@H](n4cnc5c(=O)[nH]c(N)nc54)O[C@@H]3COP(N)(=O)O[C@H]3C[C@H](n4cnc5c(=O)[nH]c(N)nc54)O[C@@H]3COC(=O)CCCC[C@@H]3SC[C@@H]4NC(=O)N[C@@H]43)O[C@H](CO)n3ccc(=O)[nH]c3=O)O2)c(=O)[nH]c1=O (stereo not given in full), which Time (Plasma [1]) is on record?
Its Time is 12.2 s.

And the Tm [2]?
Its Tm is 50.1 °C.

What about the Time (Plasma [3]) of the same compound?
The Time was 31.2 s.

What about the pKd (Prothrombin) of the same compound?
The pKd was 5.89.

What does the source list for Cc1cn([C@H]2C[C@H](OP(N)(=O)OC[C@H]3O[C@@H](n4cnc5c(=O)[nH]c(N)nc54)C[C@@H]3OP(N)(=O)OC[C@H]3O[C@@H](n4cnc5c(=O)[nH]c(N)nc54)C[C@@H]3O)[C@@H](COP(N)(=O)O[C@H]3C[C@H](n4cc(C)c(=O)[nH]c4=O)O[C@@H]3COP(N)(=O)O[C@H]3C[C@H](n4cnc5c(=O)[nH]c(N)nc54)O[C@@H]3COP(N)(=O)O[C@H]3C[C@H](n4cnc5c(=O)[nH]c(N)nc54)O[C@@H]3COP(N)(=O)OC[C@@H](COP(N)(=O)OC[C@@H](COP(N)(=O)OC[C@@H](COP(N)(=O)O[C@H]3C[C@H](n4cnc5c(=O)[nH]c(N)nc54)O[C@@H]3COP(N)(=O)O[C@@H]3C[C@@H](COP(N)(=O)O[C@H]4C[C@H](n5cc(C)c(=O)[nH]c5=O)O[C@@H]4COP(N)(=O)O[C@H]4C[C@H](n5c(C)cc(=O)[nH]c5=O)O[C@@H]4COP(N)(=O)O[C@H]4C[C@H](n5cnc6c(=O)[nH]c(N)nc65)O[C@@H]4COP(N)(=O)O[C@H]4C[C@H](n5cnc6c(=O)[nH]c(N)nc65)O[C@@H]4COC(=O)CCCC[C@@H]4SC[C@@H]5NC(=O)N[C@@H]54)O[C@H]3n3cnc4c(=O)[nH]c(N)nc43)O[C@H](CO)n3ccc(=O)[nH]c3=O)O[C@H](CO)n3cnc4c(=O)[nH]c(N)nc43)O[C@H](CO)n3ccc(=O)[nH]c3=O)O2)c(=O)[nH]c1=O (stereo not given in full)?
Time (Plasma [1]): 1.5 s; Tm [2]: 27 °C; Time (Plasma [3]): 20.5 s; pKd (Prothrombin): 5.82

Which results are given for Cc1cn([C@H]2C[C@H](OP(N)(=O)OC[C@@H]3C[C@@H](OP(N)(=O)OC[C@H]4O[C@@H](n5cnc6c(=O)[nH]c(N)nc65)C[C@@H]4OP(N)(=O)OC[C@H]4O[C@@H](n5cc(C)c(=O)[nH]c5=O)C[C@@H]4OP(N)(=O)OC[C@H]4O[C@@H](n5cnc6c(=O)[nH]c(N)nc65)C[C@@H]4OP(N)(=O)OC[C@H]4O[C@@H](n5cc(C)c(=O)[nH]c5=O)C[C@@H]4OP(N)(=O)OC[C@H]4O[C@@H](n5cnc6c(=O)[nH]c(N)nc65)C[C@@H]4OP(N)(=O)OC[C@H]4O[C@@H](n5cnc6c(=O)[nH]c(N)nc65)C[C@@H]4OP(N)(=O)OC[C@H]4O[C@@H](n5cc(C)c(=O)[nH]c5=O)C[C@@H]4OP(N)(=O)OC[C@H]4O[C@@H](n5cc(C)c(=O)[nH]c5=O)C[C@@H]4OP(N)(=O)OC[C@H]4O[C@@H](n5cnc6c(=O)[nH]c(N)nc65)C[C@@H]4OP(N)(=O)OC[C@H]4O[C@@H](n5cnc6c(=O)[nH]c(N)nc65)C[C@@H]4O)[C@H](n4cnc5c(=O)[nH]c(N)nc54)O3)[C@@H](COP(N)(=O)OC[C@@H](COP(N)(=O)O[C@H]3C[C@H](n4cnc5c(=O)[nH]c(N)nc54)O[C@@H]3COP(N)(=O)O[C@H]3C[C@H](n4cnc5c(=O)[nH]c(N)nc54)O[C@@H]3COC(=O)CCCC[C@@H]3SC[C@@H]4NC(=O)N[C@@H]43)O[C@H](CN3CCNCC3)n3ccc(=O)[nH]c3=O)O2)c(=O)[nH]c1=O (stereo not given in full)?
Time (Plasma [1]): 2.3 s; Tm [2]: 45.4 °C; Time (Plasma [3]): 21.3 s; pKd (Prothrombin): 5.80
